Experimental data reported in ChEMBL document CHEMBL1938298, “Synthesis and characterization of [¹²⁵I]2-iodo N-[(S)-{(S)-1-methylpiperidin-2-yl}(phenyl)methyl]3-trifluoromethyl-benzamide as novel imaging probe for glycine transporter 1” (Bioorg Med Chem, 2011).
Active and inactive are the calls of the source. No cut-off for these calls is given here.

Key:
[1] = tested on: Mus musculus; experiment: In vivo binding affinity to GlyT1 in ddY mouse brain thalamus at 33.3 kBq, iv after 60 mins in presence of SSR504734 2 mg/kg, iv administered 15 mins prior to compound administration relative to control; assay type: functional, organism-based; set-up: dose 2 mg/kg; settings: tested as the 125I-labelled form
[2] = molecular target: T1, Sodium- and chloride-dependent glycine transporter 1 (Rattus norvegicus) (UniProt P28572); experiment: Binding affinity to GlyT1 in rat brain hippocampus at 0.03 to 0.04 nM preincubated for 20 mins in binding buffer before compound addition measured after 30 mins by autoradiography relative to control; assay type: tissue-based; settings: tested as the 125I-labelled form
T1 sequence (whole entry): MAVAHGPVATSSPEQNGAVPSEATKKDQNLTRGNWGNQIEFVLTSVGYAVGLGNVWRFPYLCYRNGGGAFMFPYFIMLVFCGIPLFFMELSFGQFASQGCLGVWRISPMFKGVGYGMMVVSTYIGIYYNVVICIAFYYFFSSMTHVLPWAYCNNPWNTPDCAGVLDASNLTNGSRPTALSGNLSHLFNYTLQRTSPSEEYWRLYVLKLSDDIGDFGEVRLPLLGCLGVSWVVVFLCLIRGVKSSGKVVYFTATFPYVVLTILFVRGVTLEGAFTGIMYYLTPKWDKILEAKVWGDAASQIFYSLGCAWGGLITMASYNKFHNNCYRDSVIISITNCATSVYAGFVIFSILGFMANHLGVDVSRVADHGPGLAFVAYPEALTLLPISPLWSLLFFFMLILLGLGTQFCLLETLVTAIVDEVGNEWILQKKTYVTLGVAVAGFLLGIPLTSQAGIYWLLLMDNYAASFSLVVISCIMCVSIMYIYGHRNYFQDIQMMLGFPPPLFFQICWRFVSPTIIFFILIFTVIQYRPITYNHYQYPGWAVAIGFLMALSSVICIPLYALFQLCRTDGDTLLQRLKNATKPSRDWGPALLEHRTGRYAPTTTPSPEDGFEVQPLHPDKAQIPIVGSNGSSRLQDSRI
Method in brief: (§1)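 Rat brain sagittal sections (20 µm), 20 min preincubation at 25 °C in Tris-HCl pH 7.5 binding buffer, then [125I] tracer (100 kBq, 0.03–0.04 nM) for 30 min at 25 °C. Nonspecific binding taken with 10 µM unlabeled ligand. Imaging-plate read-out as (PSL−BG)/mm². Mean ± SD, n = 4–5 from at least three rats; Mann–Whitney U-test.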

[3] = molecular target: T1, Sodium- and chloride-dependent glycine transporter 1 (Rattus norvegicus); experiment: Binding affinity to GlyT1 in rat brain medullary region at 0.03 to 0.04 nM preincubated for 20 mins in binding buffer before compound addition measured after 30 mins by autoradiography relative to control; assay type: tissue-based; settings: tested as the 125I-labelled form; method in brief: as §1
[4] = molecular target: T1, Sodium- and chloride-dependent glycine transporter 1 (Rattus norvegicus); experiment: Binding affinity to GlyT1 in rat brain cerebral cortex at 0.03 to 0.04 nM preincubated for 20 mins in binding buffer before compound addition measured after 30 mins by autoradiography in presence of 1 mM GlyT1 substrate glycine relative to control; assay type: tissue-based; settings: tested as the 125I-labelled form
Method in brief: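 Rat brain sagittal sections (20 µm) preincubated 20 min at 25 °C in Tris-HCl buffer pH 7.5 (NaCl, KCl, MgCl2, CaCl2), then 30 min at 25 °C with [125I] tracer (100 kBq, 0.03–0.04 nM) plus competitor (10 µM; glycine 1 or 10 mM). Cold washes, imaging plate 3 days, ROI PSL minus background per mm². % control from ≥triplicate slices, three rats.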

[5] = molecular target: T1, Sodium- and chloride-dependent glycine transporter 1 (Rattus norvegicus); experiment: Binding affinity to GlyT1 in rat brain thalamus at 0.03 to 0.04 nM preincubated for 20 mins in binding buffer before compound addition measured after 30 mins by autoradiography in presence of 0.01 mM GlyT1 inhibitor SSR504734 relative to control; assay type: tissue-based; settings: tested as the 125I-labelled form
[6] = tested on: Mus musculus; experiment: In vivo binding affinity to GlyT1 in ddY mouse brain striatum at 33.3 kBq, iv after 60 mins in presence of N-Me-SSR504734 2 mg/kg, iv administered 15 mins prior to compound administration relative to control; assay type: functional, organism-based; set-up: dose 2 mg/kg; settings: tested as the 125I-labelled form
[7] = molecular target: T1, Sodium- and chloride-dependent glycine transporter 1 (Rattus norvegicus); experiment: Binding affinity to GlyT1 in rat brain midbrain at 0.03 to 0.04 nM preincubated for 20 mins in binding buffer before compound addition measured after 30 mins by autoradiography in presence of 0.01 mM NMDA receptor glycine site antagonist L-701,324 relative to control; assay type: tissue-based; settings: tested as the 125I-labelled form
[8] = tested on: Mus musculus; experiment: In vivo binding affinity to GlyT1 in ddY mouse brain cerebellum at 33.3 kBq, iv after 30 mins in presence of SSR504734 2 mg/kg, iv administered 15 mins prior to compound administration relative to control; assay type: functional, organism-based; set-up: dose 2 mg/kg; settings: tested as the 125I-labelled form
Method in brief: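 Blocking study in male ddY mice (6 weeks, 30–35 g). The blocker (2 mg/kg in 30% DMSO/saline) was injected i.v. 15 min before about 33.3 kBq [125I]tracer i.v.; mice were killed at 30 or 60 min. Brains were divided into cortex, corpus callosum, hippocampus, thalamus, midbrain, medulla and cerebellum, weighed and gamma-counted as % dose/g. Values are mean ± SD, n = 5–6, compared to control by Kruskal–Wallis with Dunn's post-test.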

[9] = molecular target: T1, Sodium- and chloride-dependent glycine transporter 1 (Rattus norvegicus); experiment: Binding affinity to GlyT1 in rat brain thalamus at 0.03 to 0.04 nM preincubated for 20 mins in binding buffer before compound addition measured after 30 mins by autoradiography in presence of 10 mM GlyT1 substrate glycine relative to control; assay type: tissue-based; settings: tested as the 125I-labelled form
[10] = molecular target: T1, Sodium- and chloride-dependent glycine transporter 1 (Rattus norvegicus); experiment: Binding affinity to GlyT1 in rat brain striatum at 0.03 to 0.04 nM preincubated for 20 mins in binding buffer before compound addition measured after 30 mins by autoradiography in presence of 0.01 mM GlyT1 inhibitor HPCP relative to control; assay type: tissue-based; settings: tested as the 125I-labelled form
[11] = tested on: Stomach; experiment: Drug uptake in ddY mouse stomach at 11.1 kBq, iv after 5 min by gamma counting; assay type: ADME, organism-based; settings: in vivo
Method in brief: (§2)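 Male ddY mice (6 weeks, 30–35 g) were given about 11.1 kBq of [125I]tracer in 0.1 mL i.v. via the tail vein. At each time point the animals were killed and organs dissected, weighed and gamma-counted. Uptake is expressed as % injected dose per gram of tissue, mean ± SD, n = 5–6.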

[12] = tested on: Kidney; experiment: Drug uptake in ddY mouse kidney at 11.1 kBq, iv after 180 min by gamma counting; assay type: ADME, organism-based; settings: in vivo, 3 h; method in brief: as §2
[13] = tested on: Heart; experiment: Drug uptake in ddY mouse heart at 11.1 kBq, iv after 60 min by gamma counting; assay type: ADME, organism-based; settings: in vivo, 1 h
Method in brief: (§3)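 Male ddY mice (6 weeks, 30–35 g) received about 11.1 kBq [125I]tracer in 0.1 mL i.v. via tail vein. Killed at set times, organs dissected and weighed, radioactivity gamma counted. Reported as % injected dose/g tissue, mean ± SD, n = 5–6.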

[14] = tested on: Spleen; experiment: Drug uptake in ddY mouse spleen at 11.1 kBq, iv after 30 min by gamma counting; assay type: ADME, organism-based; settings: in vivo, 0.5 h; method in brief: as §2
[15] = tested on: Intestine; experiment: Drug uptake in ddY mouse intestine at 11.1 kBq, iv after 15 min by gamma counting; assay type: ADME, organism-based; settings: in vivo; method in brief: as §3
[16] = tested on: Spleen; experiment: Drug uptake in ddY mouse spleen at 11.1 kBq, iv after 5 min by gamma counting; assay type: ADME, organism-based; settings: in vivo; method in brief: as §2
[17] = tested on: Heart; experiment: Drug uptake in ddY mouse heart at 11.1 kBq, iv after 30 min by gamma counting; assay type: ADME, organism-based; settings: in vivo, 0.5 h; method in brief: as §3
[18] = tested on: Stomach; experiment: Drug uptake in ddY mouse stomach at 11.1 kBq, iv after 15 min by gamma counting; assay type: ADME, organism-based; settings: in vivo; method in brief: as §2
[19] = tested on: Blood; experiment: Drug uptake in ddY mouse blood at 11.1 kBq, iv after 30 min by gamma counting; assay type: ADME, organism-based; settings: in vivo, 0.5 h; method in brief: as §3

Row | Structure (SMILES) | Activity [1] | Activity [2] | Activity [3] | Activity [4] | Activity [5] | Activity [6] | Activity [7] | Activity [8] | Activity [9] | Activity [10] | Drug uptake [11] | Drug uptake [12] | Drug uptake [13] | Drug uptake [14] | Drug uptake [15] | Drug uptake [16] | Drug uptake [17] | Drug uptake [18] | Drug uptake [19]
1 | CN1CCCC[C@H]1[C@@H](NC(=O)c1cccc(C(F)(F)F)c1I)c1ccccc1 | inactive | inactive | Active | 89.6% | 29.6% | Active | 81.3% | inactive | 52.7% | 31.8% |  |  |  |  |  |  |  |  | 
2 | CN1CCCC[C@H]1[C@@H](NC(=O)c1cccc(C(F)(F)F)c1[125I])c1ccccc1 |  |  |  |  |  |  |  |  |  |  | 3.3 % ID/g | 6.97 % ID/g | 2.79 % ID/g | 7.68 % ID/g | 3.25 % ID/g | 5.11 % ID/g | 3.95 % ID/g | 5.22 % ID/g | 0.9 % ID/g
